Source: ChEMBL document CHEMBL1165862, “Synthesis and pharmacological evaluation of novel 5-substituted-1-(phenylsulfonyl)-2-methylbenzimidazole derivatives as anti-inflammatory and analgesic agents” (Eur J Med Chem, 2010)

Key:
Rattus norvegicus [1] = assay: Antiinflammatory activity in Sprague-Dawley rat assessed as reduction of carrageenan-induced paw edema at 200 mg/kg, po administered 30 mins before carrageenan challenge measured after 1 hr by mercury displacement method relative to control; format: functional; design: scale not given: the % may be the effect or the level left
Procedure, shortened: (§1)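 Rats (150–230 g; groups of six), paw edema induced with 1.0% carrageenan. Compounds given p.o. as suspensions in 2% sodium CMC 30 min before carrageenan, test compounds at 200 mg/kg and indomethacin standard at 50 mg/kg; 2% CMC served as control. Paw volume measured by mercury-displacement plethysmography. Mean ± SEM of six animals.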

Mus musculus = assay: Analgesic activity in albino mouse assessed as protection against acetic acid-induced writhing at 100 mg/kg, po administered 30 mins prior to acetic acid challenge measured after 15 mins; format: functional
Procedure, shortened: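 Albino mice of either sex, 20–25 g, groups of six. Dosed orally as suspension in 2% CMC 30 min before i.p. acetic acid (0.6% v/v in distilled water, 1 mL/kg); controls given 2% CMC alone, standard acetyl salicylic acid. Writhes per animal counted for 15 min; activity expressed as percentage protection. Mean ± SEM, n = 6.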

Rattus norvegicus [2] = assay: Gastrointestinal toxicity in Sprague-Dawley rat assessed as lengths of longest diameters of lesions at 20 mg/kg, po after 6 hrs; format: organism-based; design: dose 20 mg/kg, route oral; conditions: in vivo
Procedure, shortened: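 SD rats of either sex (150–200 g), groups of six; dosed orally in 0.1% Tween 80, vehicle as control. Stomachs taken 6 h later, ligated and stored overnight in 2% v/v formol saline. Next day opened along greater curvature, washed in warm water and viewed under 3-fold magnifier. Longest lesion diameters summed per animal as total lesion score (mm); group mean ± SEM.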

Rattus norvegicus [3] = assay: Antiinflammatory activity in Sprague-Dawley rat assessed as reduction of carrageenan-induced paw edema at 50 mg/kg, po administered 30 mins before carrageenan challenge measured after 1 hr by mercury displacement method relative to control; format: functional; design: scale not given: the % may be the effect or the level left; procedure, shortened: as §1

Cc1nc2cc(NCc3ccccc3Cl)ccc2n1S(=O)(=O)c1ccccc1
Activity (Rattus norvegicus [1]): 8.6%

Cc1nc2cc(Nc3ccc(N)cc3)ccc2n1S(=O)(=O)c1ccccc1
Activity (Rattus norvegicus [1]): 39.7%
Activity (Mus musculus): 56.9%
Activity (Rattus norvegicus [2]): 16 mm

CCNc1ccc2c(c1)nc(C)n2S(=O)(=O)c1ccccc1
Activity (Rattus norvegicus [1]): 7.2%

CCCCNc1ccc2c(c1)nc(C)n2S(=O)(=O)c1ccccc1
Activity (Rattus norvegicus [1]): 7.9%

Cc1nc2cc(Nc3ccc([N+](=O)[O-])cc3)ccc2n1S(=O)(=O)c1ccccc1
Activity (Rattus norvegicus [1]): 10.6%

Cc1nc2cc(NCc3ccc([N+](=O)[O-])cc3)ccc2n1S(=O)(=O)c1ccccc1
Activity (Rattus norvegicus [1]): 10.8%

CCCNc1ccc2c(c1)nc(C)n2S(=O)(=O)c1ccccc1
Activity (Rattus norvegicus [1]): 7.7%

Cc1nc2cc(Nc3ccccc3N)ccc2n1S(=O)(=O)c1ccccc1
Activity (Rattus norvegicus [1]): 37%
Activity (Mus musculus): 55.3%
Activity (Rattus norvegicus [2]): 14 mm

Cc1nc2cc(Nc3ccccc3[N+](=O)[O-])ccc2n1S(=O)(=O)c1ccccc1
Activity (Rattus norvegicus [1]): 10.2%

Cc1nc2cc(NCc3ccc(Cl)cc3)ccc2n1S(=O)(=O)c1ccccc1
Activity (Rattus norvegicus [1]): 9.2%

Cc1nc2cc(NCc3ccc(N)cc3)ccc2n1S(=O)(=O)c1ccccc1
Activity (Rattus norvegicus [1]): 33.7%
Activity (Rattus norvegicus [2]): 15 mm

CNc1ccc2c(c1)nc(C)n2S(=O)(=O)c1ccccc1
Activity (Rattus norvegicus [1]): 6.7%

CC(=O)Oc1ccccc1C(=O)O [ASPIRIN]
Activity (Mus musculus): 57.8%

COc1ccc2c(c1)c(CC(=O)O)c(C)n2C(=O)c1ccc(Cl)cc1 [INDOMETHACIN]
Activity (Rattus norvegicus [3]): 43.4%
Activity (Rattus norvegicus [2]): 26 mm
